# High-throughput results from PubChem.
# MrgX1 PAM = allosterically activates human MrgX1 receptor signaling; MrgX1-HEK293, Fluo-4 calcium flux, FDSS; hits give high values; AID 588675; hit rate 0.63% among 310,000; B-score at 10 µM;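 active = plate-corrected calcium response at least 3 library SD above typical, normal starting fluorescence, not activating the receptor alone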;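 also: compound read alongside a low EC10 to EC30 dose of BAM8-22 agonist; peak minus trough fluorescence over baseline measured at the second addition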
# MrgX1 ag = human MrgX1 receptor agonism, primary screen; MrgX1-HEK293 cells, Fluo-4 calcium fluorescence, agonist mode; hits give high values; B-score at 10 µM; hit rate 0.44% among 310,000; AID 588627;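 active = calcium response B-score plate-corrected fluorescence ratio at least 3 library SD, with starting fluorescence B-score inside 5 SD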
#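 Material: MrgX1-expressing HEK293 cells; input: 15,000 cells per well; doses: test compound given as first of three sequential additions; schedule: overnight plating before 1 h dye loading; technique: Fluo-4 NW calcium-flux fluorescence, kinetic read; evaluation: baseline-normalised fluorescence change ratio, B-scored; control set: plate-wise positive and negative controls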
# RGS4 pot = RGS4 potentiation or activation. HEK293 M3R/inducible RGS4, carbachol calcium flux Fluo4; hits give low values. B-score at 10 µM. hit rate 0.92% among 310,000. AID 463111;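 active = B-score of the integrated calcium signal more than 4 SD below the library mean, with starting fluorescence not abnormally high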;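 also: negative B-score means reduced calcium response which marks RGS4 activation or potentiation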
#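 System – HEK293 FlpIn-TREx cells, stable M3R, doxycycline-inducible RGS4 · Reagent – ECmax carbachol challenge · Times – compound preincubation 20 min at room temperature before agonist · Technique – Fluo4 fluorescence kinetic imaging of calcium · Measure – B score of integrated Fluo4 ratio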
# MrgX1 antag = human MrgX1 receptor antagonism, primary screen; Q96LB2; MRGX1-HEK293 calcium flux, Fluo-4, BAM8-22 antagonism; hits give low values; B-score at 10 µM; hit rate 1.3% among 310,000; AID 588676;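 active = calcium-response B-score plate-corrected more than 3 library SD below zero, starting fluorescence within 5 deviations, no agonist response on first addition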;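 also: peak minus trough fluorescence over baseline after final BAM8-22 challenge near maximal dose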
# Lipid droplet = modulators of hepatic lipid droplet formation | AML12 mouse hepatocytes, oleate lipid droplets, BODIPY imaging | inhibition, % at 6.5 µM | hit rate 0.4% among 240,000;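 active = lipid droplet intensity inhibited by at least 50%, with more than 500 cells counted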
#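 System: AML12 hepatocytes (mouse). Probe or stimulus: oleic acid at 100 µM to induce lipid droplet formation. Times: overnight treatment with compound plus oleate. Detection: Image-based BODIPY and DAPI two-channel analysis. Evaluation: percent inhibition of filter-corrected integrated lipid droplet intensity per well.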
# RGS4 inh = inhibitors of human RGS4; hit rate 0.45% among 310,000; AID 463165; HEK293 M3R/RGS4 inducible, Fluo-4 calcium flux; hits give high values; triggered by carbachol at its EC20; B-score at 10 µM; P49798;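 active = B-score, a plate-corrected calcium signal, over three deviations above library mean, with baseline fluorescence within five deviations of library mean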;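 also: RGS4 expression induced by doxycycline in cells with stable M3 receptor; B-score is computed from the integrated fluorescence ratio over baseline after carbachol; higher B-score means a larger calcium signal and so more RGS4 inhibition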
# Target sequence (P49798 whole entry, looked up): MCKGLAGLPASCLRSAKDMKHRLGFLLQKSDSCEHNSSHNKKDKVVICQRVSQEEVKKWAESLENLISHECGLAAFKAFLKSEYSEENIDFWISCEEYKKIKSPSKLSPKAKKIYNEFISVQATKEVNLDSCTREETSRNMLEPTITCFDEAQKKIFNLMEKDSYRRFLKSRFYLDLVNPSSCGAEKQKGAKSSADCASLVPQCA
# Active calls of the source: *; i = inactive; x = no result given. A selection: hits, their analogues and other compounds. The true share with any hit is near 3.8%.
SMILES,MrgX1 PAM,MrgX1 ag,RGS4 pot,MrgX1 antag,Lipid droplet,RGS4 inh
O=C(O)CSCC(=O)N(Cc1ccccc1)c1nc(-c2ccccc2)c(-c2ccccc2)s1,i,i,i,-4.66*,-3.5,i
S=C(Nc1ccc(Oc2ccccc2)cc1)NC1CCCC1,i,i,i,i,0.5,i
COc1ccc(CCNC(=O)c2ccc(CN3CCC(Cc4ccccc4)CC3)cc2)cc1OC,i,i,i,-5.22*,-0.6,i
N=c1oc2cc(O)ccc2cc1C(=O)Nc1ccc(Br)cc1,i,i,i,-7.01*,-0.5,i
CC(NC(=O)Cn1cc(C(F)(F)F)ccc1=O)c1ccc(F)cc1 (configuration not stated),6.91*,i,i,i,2.4,i
Cc1ccc(S(=O)(=O)N2CCNC(=O)CC2)cc1,i,i,i,i,-3.6,i
CCOC(=O)C1CCCN(C(=O)c2cc(Nc3ccc(OC)c(OC)c3)nc3ccccc23)C1 (configuration not stated),i,i,i,i,x,i
CC(O)(C#CCN1CCCC1)c1ccccc1 (configuration not stated),i,i,i,i,x,i
Cc1ccc(OCC(=O)NNC(=S)NC(=O)C2CCCCC2)c(C)c1,i,48.5*,-7.09*,i,29.7,i
COc1ccc(C(CCN(Cc2ccc(OC)c(OC)c2)C(C)=O)C(C)C)cc1 (configuration not stated),i,i,i,i,-7.8,i
N=c1n(Cc2ccccc2)c2ccccc2n1CC(O)COc1ccc(Cl)cc1Cl (configuration not stated),x,x,-8.96*,x,-43.0,i
CCCCc1cc(=O)oc2cc(C)cc(OCC(=O)NCc3ccncc3)c12,7.22*,i,i,i,-18.1,i
CN(C)S(=O)(=O)c1ccc(S(=O)(=O)NCc2cccs2)cc1,i,i,i,i,0.0,i
CCOc1cc(N2CCOCC2)c(OCC)cc1NC(=O)COC(=O)COc1ccc(C#N)cc1,i,i,i,-6.32*,3.4,i
CC(=O)N1CCC(N(CCN2CCOCC2)C(=S)Nc2ccccc2C)CC1,i,i,i,i,7.2,i
Cn1c(=O)c(Nc2ccc(Cl)cc2)c2c3c(cccc31)C(=O)c1ccccc1-2,i,i,-7.01*,i,34.4,i
CC(C)CN1CCN(Cc2c[nH]c3ccccc23)CC1CCO (configuration not stated),i,i,i,i,3.6,i
CC1CC(CCC(=O)NC(=S)Nc2ccc(S(N)(=O)=O)cc2)C(=O)O1 (configuration not stated),i,i,i,i,-4.6,i
N#CC(c1cccc(Cl)c1)c1ncc(C(F)(F)F)cc1Cl (configuration not stated),i,i,i,i,x,i
O=C(NNC(=O)c1sccc1-n1cccc1)Nc1ccc(F)cc1,i,i,i,i,0.3,i
C=CCNC(=S)NNC(=O)c1ccc([N+](=O)[O-])cc1,i,i,i,-7.91*,-1.8,i
CCC(=O)Oc1ccc(C/C(=N\O)c2ccc(O)cc2O)o1,i,i,i,-4.6*,9.0,i
O=c1[nH]c(NCc2ccco2)nnc1Cc1ccccc1Cl,i,i,i,i,5.1,i
O=C(CNC(=O)c1sc2ccccc2c1Cl)Nc1ccccc1F,i,i,i,i,x,i
CC(=O)N1CCN(CC(=O)Nc2cc(S(=O)(=O)N3CCOCC3)ccc2C)CC1,i,i,i,i,-0.5,i
Cc1ccc(NC(=O)COC(=O)/C=C/c2c(C)nn(-c3ccc(F)cc3)c2Cl)cc1F,i,i,i,-5.4*,10.2,i
O=C(NCc1cccc(Br)c1)c1cc(-c2ccccc2)nn1CC1CC(c2cccc([N+](=O)[O-])c2)=NO1 (configuration not stated),i,i,i,i,x,i
